# Test results: ChEMBL document CHEMBL1143122, “Novel analogs of D-e-MAPP and B13. Part 1: synthesis and evaluation as potential anticancer agents” (Bioorg Med Chem, 2008)
# Tests used:
# Format in all cases: functional
# SN12C = assay: Antiproliferative activity against human SN12C cells after 48 hrs
# In short: (§1)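 NCI 60-cell screen. Cells were grown in RPMI 1640 with 5% FBS and 2 mM L-glutamine, then plated at 5,000–40,000 cells/well according to doubling time and preincubated for 24 h at 37 °C in 5% CO2. Compounds were dissolved in DMSO at 400× the top final concentration and tested at five 10-fold dilutions from 10−4 to 10−8 M for 48 h. Growth was read spectrophotometrically; GI50 is 50% net protein reduction.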
# NCI-H226 = assay: Antiproliferative activity against human NCI-H226 cells after 48 hrs; details: NCI-H226, 48 h; in short: as §1
# HCC 2998 = assay: Antiproliferative activity against human HCC2998 cells after 48 hrs; details: HCC 2998, 48 h; in short: as §1
# SF-295 = assay: Antiproliferative activity against human SF295 cells after 48 hrs; details: SF-295, 48 h; in short: as §1
# Hs-578T = assay: Antiproliferative activity against human HS578T cells after 48 hrs; in short: as §1
# [1] = Antiproliferative activity against human NCI-ADR-RES cells after 48 hrs; in short: as §1
# T47D = assay: Antiproliferative activity against human T47D cells after 48 hrs
# In short: (§2)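 NCI 60-cell-line screen. Lines grown in RPMI 1640 with 5% fetal bovine serum and 2 mM L-glutamine, plated at 5,000–40,000 cells/well according to doubling time, left 24 h at 37 °C in 5% CO2. Drug stocks in DMSO at 400-fold the top final concentration. Five 10-fold dilutions, 10−4 to 10−8 M, incubated 48 h. Growth read spectrophotometrically as net protein; GI50 taken as 50% reduction.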
# IGROV-1 = assay: Antiproliferative activity against human IGROV1 cells after 48 hrs; details: IGROV-1, 48 h; in short: as §1
# PC-3 = assay: Antiproliferative activity against human PC3 cells after 48 hrs; details: PC-3, 48 h; in short: as §1
# NCI-H322M = assay: Antiproliferative activity against human NCI-H322M cells after 48 hrs; in short: as §1
# BT-549 = assay: Antiproliferative activity against human BT549 cells after 48 hrs; details: BT-549, 48 h; in short: as §1
# SK-MEL-5 = assay: Antiproliferative activity against human SKMEL5 cells after 48 hrs; details: SK-MEL-5, 48 h; in short: as §1
# HOP-62 = assay: Antiproliferative activity against human HOP62 cells after 48 hrs; details: HOP-62, 48 h; in short: as §1
# UO-31 = assay: Antiproliferative activity against human UO31 cells after 48 hrs; details: UO-31, 48 h; in short: as §2
# CAKI-1 = assay: Antiproliferative activity against human CAKI1 cells after 48 hrs; details: CAKI-1, 48 h; in short: as §1
# TK-10 = assay: Antiproliferative activity against human TK10 cells after 48 hrs; details: TK-10, 48 h; in short: as §2
# NCI-H460 = assay: Antiproliferative activity against human NCI-H460 cells after 48 hrs; details: NCI-H460, 48 h; in short: as §1
# SF-268 = assay: Antiproliferative activity against human SF268 cells after 48 hrs; details: SF-268, 48 h; in short: as §1
# SNB-75 = assay: Antiproliferative activity against human SNB75 cells after 48 hrs; details: SNB-75, 48 h; in short: as §1
# U-251 = assay: Antiproliferative activity against human U251 cells after 48 hrs; details: U-251, 48 h; in short: as §2
# 786-0 = assay: Antiproliferative activity against human 786-0 cells after 48 hrs; details: 786-0, 48 h; in short: as §1
# SW-620 = assay: Antiproliferative activity against human SW620 cells after 48 hrs; details: SW-620, 48 h; in short: as §2
# [2] = Antiproliferative activity against human […] cells after 48 hrs; in short: as §1
# HT-29 = assay: Antiproliferative activity against human HT29 cells after 48 hrs; details: HT-29, 48 h; in short: as §1
# NCI-H23 = assay: Antiproliferative activity against human NCI-H23 cells after 48 hrs; details: NCI-H23, 48 h; in short: as §1
# DU-145 = assay: Antiproliferative activity against human DU145 cells after 48 hrs; details: DU-145, 48 h; in short: as §1
# COLO 205 = assay: Antiproliferative activity against human COLO205 cells after 48 hrs; details: COLO 205, 48 h; in short: as §1
# CCRF-CEM = assay: Antiproliferative activity against human CCRF-CEM cells after 48 hrs; in short: as §1
# SK-OV-3 = assay: Antiproliferative activity against human SKOV3 cells after 48 hrs; details: SK-OV-3, 48 h; in short: as §1
# [3] = read-out: Log LC50 (the source's name) (converted)
smiles,measurement,setting,value
CCCCCCCCCCCCCCN[C@H](CO)[C@H](O)c1ccccc1,GI50,SN12C,1.74 µM
same,LC50 (50% net cell kill),SN12C,6.46 µM
same,TGI,SN12C; read-out: Log TGI (converted),3.31 µM
same,GI50,NCI-H226,3.24 µM
same,CC50,NCI-H226; [3],> 100 µM
same,TGI,NCI-H226; read-out: Log TGI (converted),11.7 µM
same,GI50,HCC 2998,1.66 µM
same,CC50,HCC 2998; [3],5.62 µM
same,TGI,HCC 2998; read-out: Log TGI (converted),3.09 µM
same,GI50,SF-295,1.86 µM
same,LC50,SF-295,6.76 µM
same,TGI,SF-295; read-out: Log TGI (converted),3.55 µM
same,GI50,Hs-578T,2.82 µM
same,LC50,Hs-578T,> 100 µM
same,TGI,Hs-578T; read-out: Log TGI (converted),6.46 µM
same,GI50,[1],2.09 µM
same,LC50,[1],6.92 µM
same,TGI,[1]; read-out: Log TGI (converted),3.8 µM
same,GI50,T47D,1.91 µM
same,TGI,T47D; read-out: Log TGI (converted),3.63 µM
same,GI50,IGROV-1,1.55 µM
same,TGI,IGROV-1; read-out: Log TGI (converted),3.24 µM
same,GI50,PC-3,1.58 µM
same,LC50,PC-3,5.5 µM
same,TGI,PC-3; read-out: Log TGI (converted),2.95 µM
same,GI50,NCI-H322M,2.14 µM
same,CC50,NCI-H322M; [3],7.24 µM
same,TGI,NCI-H322M; read-out: Log TGI (converted),3.89 µM
same,GI50,BT-549,1.29 µM
same,LC50,BT-549,5.5 µM
same,TGI,BT-549; read-out: Log TGI (converted),2.63 µM
same,GI50,SK-MEL-5,2.14 µM
same,TGI,SK-MEL-5; read-out: Log TGI (converted),4.07 µM
same,GI50,HOP-62,1.48 µM
same,CC50,HOP-62; [3],5.37 µM
same,TGI,HOP-62; read-out: Log TGI (converted),2.82 µM
same,GI50,UO-31,3.8 µM
same,LC50,UO-31,79.4 µM
same,TGI,UO-31; read-out: Log TGI (converted),17.8 µM
same,GI50,CAKI-1,1.66 µM
same,CC50,CAKI-1; [3],7.76 µM
same,TGI,CAKI-1; read-out: Log TGI (converted),3.55 µM
same,GI50,TK-10,2 µM
same,CC50,TK-10; [3],13.8 µM
same,TGI,TK-10; read-out: Log TGI (converted),4.68 µM
same,GI50,NCI-H460,1.86 µM
same,TGI,NCI-H460; read-out: Log TGI (converted),3.47 µM
same,GI50,SF-268,1.66 µM
same,TGI,SF-268; read-out: Log TGI (converted),3.24 µM
same,GI50,SNB-75,2.29 µM
same,CC50,SNB-75; [3],27.5 µM
same,TGI,SNB-75; read-out: Log TGI (converted),5.62 µM
same,GI50,U-251,1.78 µM
same,CC50,U-251; [3],5.62 µM
same,TGI,U-251; read-out: Log TGI (converted),3.16 µM
same,GI50,786-0,1.62 µM
same,CC50,786-0; [3],5.62 µM
same,TGI,786-0; read-out: Log TGI (converted),3.02 µM
same,GI50,SW-620,2.4 µM
same,LC50 (concentration killing 50% of cells),SW-620,> 100 µM
same,GI50,[2],3.16 µM
same,LC50,[2],91.2 µM
same,TGI,[2]; read-out: Log TGI (converted),17.4 µM
same,GI50,HT-29,1.7 µM
same,LC50,HT-29,5.62 µM
same,TGI,HT-29; read-out: Log TGI (converted),3.09 µM
same,GI50,NCI-H23,3.55 µM
same,CC50,NCI-H23; [3],64.6 µM
same,TGI,NCI-H23; read-out: Log TGI (converted),9.77 µM
same,GI50,DU-145,1.66 µM
same,CC50,DU-145; [3],6.17 µM
same,TGI,DU-145; read-out: Log TGI (converted),3.16 µM
same,GI50,COLO 205,1.86 µM
same,CC50,COLO 205; [3],6.17 µM
same,TGI,COLO 205; read-out: Log TGI (converted),3.39 µM
same,GI50,CCRF-CEM,1.58 µM
same,CC50,CCRF-CEM; [3],7.94 µM
same,TGI,CCRF-CEM; read-out: Log TGI (converted),3.55 µM
same,GI50,SK-OV-3,6.76 µM
same,CC50,SK-OV-3; [3],79.4 µM
same,TGI,SK-OV-3; read-out: Log TGI (converted),24.5 µM
